Reference: article PMC8146373 (Biochemical pharmacology, 2021)

Experiments:
[1] = biological target: T1, GLP-1R (Homo sapiens, UniProt P43220); assay: cAMP wash-out experiment, GLP-1R-overexpressing HEK-293T cells; format: cell-based; settings: 25 μM compound, triple wash
[2] = biological target: SCTR K317C (Homo sapiens, UniProt P47872, K338C); assay: Mutational study, cAMP assay in HEK-293 cells transiently expressing SCTR K317C; format: cell-based; settings: 12.5–25 μM compound
[3] = biological target: GLP-1R C347A (Homo sapiens, UniProt P43220, C347A); format: cell-based; settings: 12.5–25 μM compound
Procedure, shortened: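 HEK-293 cells were transfected with 0.5 μg DNA/well of GLP-1R WT or C347A construct and harvested after 24 h into stimulation buffer. Cells were added to wells with DMSO or 12.5–25 μM compound. […] HTRF cAMP readout; four-parameter variable-slope fit; duplicates, ≥3 experiments.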

[4] = biological target: SNAP-SCTR (Homo sapiens, UniProt P47872); assay: TR-FRET SNAP-SCTR competition binding with Fluo-Sec, HEK-293 SNAP-SCTR membranes
[5] = biological target: SCTR K317A (Homo sapiens, UniProt P47872, K338A); assay: Mutational study, cAMP assay in HEK-293 cells transiently expressing SCTR K317A; format: cell-based; settings: 12.5–25 μM compound
[6] = system: INS-1 832/13 cells; assay: Glucose stimulated insulin secretion; format: cell-based, rat; settings: 20 μM compound, 15 mM glucose
[7] = biological target: T2, SCTR (Homo sapiens, UniProt P47872); assay: SCTR Sec-FL; format: cell-based
[8] = biological target: T1, GLP-1R; assay: GLP-1R PAM; format: cell-based
[9] = biological target: T3, GLP-1R (Rattus norvegicus, UniProt P32301); assay: cAMP assay; format: cell-based; settings: INS-1 cells, 12.5 μM compound
T3 sequence (P32301 22-463): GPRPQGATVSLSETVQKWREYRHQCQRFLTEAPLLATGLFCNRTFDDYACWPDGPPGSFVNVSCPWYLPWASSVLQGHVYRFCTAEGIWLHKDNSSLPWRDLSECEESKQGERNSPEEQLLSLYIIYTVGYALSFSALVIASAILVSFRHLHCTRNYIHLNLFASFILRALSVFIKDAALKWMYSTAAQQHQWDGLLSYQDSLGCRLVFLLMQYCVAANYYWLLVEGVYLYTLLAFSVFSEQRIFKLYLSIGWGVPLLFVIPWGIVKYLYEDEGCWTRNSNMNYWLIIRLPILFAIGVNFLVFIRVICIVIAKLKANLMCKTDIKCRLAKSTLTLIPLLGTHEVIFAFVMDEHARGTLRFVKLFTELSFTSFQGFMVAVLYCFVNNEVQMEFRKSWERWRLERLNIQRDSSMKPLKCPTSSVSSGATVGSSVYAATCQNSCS
Procedure, shortened: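 INS-1 832/13 cells (passage 18–29) were detached at 80–90% confluency, spun 300xg for 3 min and diluted in stimulation buffer. […] Cells were incubated 30 min at RT. LANCE Ultra detection (Eu-cAMP, ULight antibody) was read as TR-FRET after 60 min at RT.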

[10] = biological target: T2, SCTR; assay: SCTR PAM; format: cell-based
[11] = biological target: T1, GLP-1R; assay: GLP-1R agonist cAMP accumulation assay, GLP-1R-overexpressing HEK-293T cells; format: cell-based
[12] = biological target: T1, GLP-1R; assay: Allosteric activity studies; format: cell-based

T1 sequence (P43220 24-463): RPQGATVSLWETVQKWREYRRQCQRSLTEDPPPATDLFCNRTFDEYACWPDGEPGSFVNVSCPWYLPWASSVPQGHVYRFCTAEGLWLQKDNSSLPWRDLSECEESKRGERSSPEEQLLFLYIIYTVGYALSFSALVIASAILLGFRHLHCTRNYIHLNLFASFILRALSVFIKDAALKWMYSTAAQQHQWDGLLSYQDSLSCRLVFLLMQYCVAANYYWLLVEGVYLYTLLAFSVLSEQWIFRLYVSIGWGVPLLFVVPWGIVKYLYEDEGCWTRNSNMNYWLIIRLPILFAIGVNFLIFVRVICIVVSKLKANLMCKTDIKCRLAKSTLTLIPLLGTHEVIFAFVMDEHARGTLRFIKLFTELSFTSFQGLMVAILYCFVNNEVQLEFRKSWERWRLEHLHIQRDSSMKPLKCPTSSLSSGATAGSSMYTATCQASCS
T2 sequence (P47872 23-440): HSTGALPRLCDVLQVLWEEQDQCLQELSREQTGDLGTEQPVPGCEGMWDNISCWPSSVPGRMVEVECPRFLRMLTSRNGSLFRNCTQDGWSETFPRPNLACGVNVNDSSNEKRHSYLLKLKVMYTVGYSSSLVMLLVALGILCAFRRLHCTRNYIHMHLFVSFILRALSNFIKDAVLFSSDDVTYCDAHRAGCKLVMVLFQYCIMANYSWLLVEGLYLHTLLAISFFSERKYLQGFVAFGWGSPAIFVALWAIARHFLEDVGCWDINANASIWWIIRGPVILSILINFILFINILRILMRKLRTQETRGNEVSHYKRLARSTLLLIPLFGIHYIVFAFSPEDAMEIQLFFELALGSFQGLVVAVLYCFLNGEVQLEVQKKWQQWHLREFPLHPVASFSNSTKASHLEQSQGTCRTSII
Chain of GLP-1R C347A (P43220 24-463 C347A): as the sequence (P43220 24-463) above, with C324A counted along it
Chain of SNAP-SCTR (P47872 23-440): as the sequence (P47872 23-440) above
Chain of SCTR K317A (P47872 22-440 K338A limits assumed): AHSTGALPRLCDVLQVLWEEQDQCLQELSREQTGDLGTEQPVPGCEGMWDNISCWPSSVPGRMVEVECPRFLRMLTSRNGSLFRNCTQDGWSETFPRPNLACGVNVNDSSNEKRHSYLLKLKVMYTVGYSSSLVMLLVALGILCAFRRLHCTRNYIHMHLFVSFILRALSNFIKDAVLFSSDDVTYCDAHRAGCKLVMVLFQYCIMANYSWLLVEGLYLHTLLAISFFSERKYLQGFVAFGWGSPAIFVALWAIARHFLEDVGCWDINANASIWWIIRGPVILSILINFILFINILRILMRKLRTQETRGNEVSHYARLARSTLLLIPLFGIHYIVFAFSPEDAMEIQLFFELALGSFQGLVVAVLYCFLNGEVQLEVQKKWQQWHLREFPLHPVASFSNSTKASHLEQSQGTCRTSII
Chain of SCTR K317A (P09683 28-54 partner limits assumed): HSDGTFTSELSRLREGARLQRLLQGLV
Chain of SCTR K317C (P47872 22-440 K338C limits assumed): as the sequence (P47872 22-440 K338A limits assumed) above, with A317C counted along it

- intrinsic activity (elevation of basal response), added before or after the wash step [1]: substantial intrinsic activity
- cooperative (PAM) effects on GLP-1(9–36) at GLP-1R C347A compared to WT [3]: eradicated
- intrinsic agonist activity at GLP-1R C347A compared to WT [3]: eradicated
- EC50 [4]: 17 ± 14 µM
- Emax ([4]; read-out: SNAP-SCTR Binding Emax): 152 ± 11%
- EC50 [7]: 31 ± 19 µM
- Emax ([7]; CHO-K1, read-out: SCTR Sec-FL (PAM) Emax): 42 ± 2%
- EC50 [8]: 0.8 ± 0.2 µM
- selectivity toward GLP-1Rs (over SCTR PAM potency) ([8]; GLP-1R EC50 vs SCTR PAM EC50): 30 fold
- GLP-1R PAM (GLP-1) Emax ([8]; cAMP, EC20 of GLP-1, mean ± SD, n.d. = not detected): 76 ± 22%
- increase of efficacy of GLP-1(9–36) [9]: 106%
- receptor activation by GLP-1(9–36) in presence of compound [9]: around 50%
- EC50 [10]: 24 ± 12 µM
- Emax ([10]; CHO-K1, read-out: SCTR PAM (3-pep mix) Emax): 51 ± 25%
- EC50 [11]: 0.8 ± 0.6 µM
- GLP-1R agonist Emax ([11]; cAMP, no peptide ligand, mean ± SD, n.d. = not detected): 91 ± 16%
- Kb [12]: 3 µM
- cooperativity factor α, GLP-1(9–36) ([12]; GLP-1R-overexpressing cells): 137
- cooperativity factor β, GLP-1(9–36) ([12]; GLP-1R-overexpressing cells): 5.5
SMILES: CC[S+]([O-])c1nc(-c2cccc(OCc3ccccc3)c2)cc(C(F)(F)F)n1 (stereo not shown) [BETP, 4-(3-(Benzyloxy)phenyl)-2-(ethylsulfinyl)-6-(trifluoromethyl)pyrimidine]
- potentiating effects at SCTR K317C compared to WT [2]: neither mutating Lys-317 to alanine nor to cysteine had an impact
- potentiating effects at SCTR K317A compared to WT [5]: neither mutating Lys-317 to alanine nor to cysteine had an impact
- insulin secretion with GLP-1(9–36) co-stimulation ([6]; 1 μM GLP-1(9–36)): elevated insulin secretion
- interaction between compound and GLP-1(9–36) treatment (two-way ANOVA) [6]: significant interactions
- insulin secretion in the absence of GLP-1(9–36) ([6]; vs DMSO): significantly enhanced
- effect on GLP-1 treatment [9]: did not show a significant positive effect
